From ChEMBL document CHEMBL4842350, “Discovery of a Novel Bromodomain and Extra Terminal Domain (BET) Protein Inhibitor, I-BET282E, Suitable for Clinical Progression” (J Med Chem, 2021)

How the values were obtained:
[1] = Unbound fraction in human blood at 100 to 1000 ng/ml by LC-MS/MS-based rapid equilibrium dialysis method; type: ADME, tissue-based; conditions: dose 100-1000 ng/ml
Method in brief: (§1)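 Whole blood (male Balb/C mouse, male Wistar Han rat, male Beagle dog; human from one unmedicated donor) spiked to nominal 100 and 1000 ng/mL; 10 min at 37 °C, then rapid equilibrium dialysis against PBS 4 h at 37 °C, 100 rpm. Matrix-matched acetonitrile extraction, LC-MS/MS; mean of n = 6.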

[2] = target: Cytochrome P450 2D6 (Homo sapiens, UniProt P10635); assay: Inhibition of recombinant human CYP2D6 expressed in Escherichia coli using MMC as probe substrate incubated for 15 to 60 mins by fluorometric assay; type: ADME
Method in brief: (§2)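 Recombinant human CYPs coexpressed with NADPH reductase in E. coli bactosomes (0.1 mg protein/mL); profluorescent substrates ER (1A2), BMC (2C19), MMC (2D6), VividGreen or VividRed (3A4).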

[3] = target: Cytochrome P450 2C9 (Homo sapiens, UniProt P11712)
[4] = Volume of distribution at steady state in Wistar Han rat at 1 mg/kg/hr, iv measured upto 26 hrs by LC-MS/MS analysis; type: ADME, organism-based; conditions: in vivo, read-out: Vdss
[5] = Half life in Wistar Han rat at 1 mg/kg/hr, iv measured upto 26 hrs by LC-MS/MS analysis; type: ADME, organism-based; conditions: in vivo
[6] = Clearance in CD1 mouse blood at 1.4 mg/kg/hr, iv measured upto 24 hrs by LC-MS/MS analysis
[7] = AUC(0 to t) in Wistar Han rat at 1 mg/kg, po measured upto 24 hrs by HPLC-MS/MS analysis; type: ADME, organism-based; set-up: route oral, dose 1 mg/kg, time <=24; conditions: in vivo
Method in brief: (§3)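 Oral suspension in 1% (w/v) hydroxypropylmethyl cellulose in water; male rats (n = 3) and male dogs (n = 4). AUC taken from 0 h to last quantifiable time point; Cmax is maximum observed plasma concentration; Tmax reported as median. Mean ± SD.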

[8] = Tmax in Wistar Han rat at 1 mg/kg, po measured upto 24 hrs by HPLC-MS/MS analysis; type: ADME, organism-based; conditions: in vivo; method in brief: as §3
[9] = target: Cytochrome P450 3A4 (Homo sapiens, UniProt P08684); assay: Inhibition of recombinant human CYP3A4 expressed in Escherichia coli using VG as probe substrate incubated for 15 to 60 mins by fluorometric assay; type: ADME
[10] = Unbound fraction in Beagle dog blood at 100 to 1000 ng/ml by LC-MS/MS-based rapid equilibrium dialysis method; type: ADME, tissue-based, Canis lupus familiaris; conditions: dose 100-1000 ng/ml; method in brief: as §1
[11] = Unbound fraction in Balb/C mouse blood at 100 to 1000 ng/ml by LC-MS/MS-based rapid equilibrium dialysis method; type: ADME, tissue-based; conditions: dose 100-1000 ng/ml; method in brief: as §1
[12] = target: T1, Cytochrome P450 1A2 (Homo sapiens, UniProt P05177); assay: Inhibition of recombinant human CYP1A2 expressed in Escherichia coli using ER as probe substrate incubated for 15 to 60 mins by fluorometric assay; type: ADME; method in brief: as §2
T1 sequence (P05177 whole entry): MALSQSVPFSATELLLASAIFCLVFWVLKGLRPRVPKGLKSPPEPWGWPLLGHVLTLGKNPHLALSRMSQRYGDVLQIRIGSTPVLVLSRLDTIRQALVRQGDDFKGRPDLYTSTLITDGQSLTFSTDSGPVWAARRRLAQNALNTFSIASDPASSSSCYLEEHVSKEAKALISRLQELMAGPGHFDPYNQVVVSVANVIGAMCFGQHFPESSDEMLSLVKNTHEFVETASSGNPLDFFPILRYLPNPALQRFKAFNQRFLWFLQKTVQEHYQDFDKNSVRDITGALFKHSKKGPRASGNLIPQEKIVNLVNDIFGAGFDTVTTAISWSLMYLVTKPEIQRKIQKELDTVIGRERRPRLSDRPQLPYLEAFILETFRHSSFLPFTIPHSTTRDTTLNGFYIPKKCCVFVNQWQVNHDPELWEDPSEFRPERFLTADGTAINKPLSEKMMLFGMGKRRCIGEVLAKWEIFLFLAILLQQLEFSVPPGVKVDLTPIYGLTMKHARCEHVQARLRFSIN

[13] = Total blood clearance in CD1 mouse at 1 mg/kg/hr, iv measured upto 24 hrs by LC-MS/MS analysis relative to hepatic blood flow; type: ADME, organism-based; conditions: in vivo
Method in brief: (§4)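 Surgically cannulated male CD1 mice (n = 3), 1 h iv infusion via jugular vein at 1 mg/kg/h (0.2 mg/mL in 2% DMSO/98% 10% Kleptose HPB in saline, 5 mL/kg/h). Tail-vein blood to 24 h plus terminal cardiac sample at 26 h; LC-MS/MS, LLQ 5 ng/mL. Mean ± SD.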

[14] = Half life in Beagle dog at 1 mg/kg/hr, iv measured upto 28 hrs by LC-MS/MS analysis; type: ADME, organism-based, Canis lupus familiaris; conditions: in vivo
[15] = human, hepatocytes, 2 h, 0.5 µM
[16] = AUC(0 to t) in Beagle dog at 5 mg/kg, po measured upto 24 hrs by HPLC-MS/MS analysis; type: ADME, organism-based, Canis lupus familiaris; set-up: route oral, dose 5 mg/kg, time <=24; conditions: in vivo; method in brief: as §3
[17] = rat, hepatocytes, 2 h, 0.5 µM
[18] = target: Cytochrome P450 2C19 (Homo sapiens, UniProt P33261); assay: Inhibition of recombinant human CYP2C19 expressed in Escherichia coli using BMC as probe substrate incubated for 15 to 60 mins by fluorometric assay; type: ADME; method in brief: as §2
[19] = target: CREB-binding protein (Homo sapiens) (UniProt Q92793); assay: Binding affinity to CBP (unknown origin) assessed as change in melting temperature
[20] = target: CREB-binding protein (Homo sapiens) (UniProt Q92793); assay: Binding affinity to CBP (unknown origin) by ITC assay
[21] = Volume of distribution at steady state in CD1 mouse at 1 mg/kg/hr, iv measured upto 24 hrs by LC-MS/MS analysis; type: ADME, organism-based; conditions: in vivo, read-out: Vdss; method in brief: as §4
[22] = Cmax in Beagle dog at 5 mg/kg, po measured upto 24 hrs by HPLC-MS/MS analysis; type: ADME, organism-based, Canis lupus familiaris; set-up: route oral, dose 5 mg/kg, time <=24; conditions: in vivo; method in brief: as §3
[23] = Total blood clearance in Wistar Han rat at 1 mg/kg/hr, iv measured upto 26 hrs by LC-MS/MS analysis relative to hepatic blood flow; type: ADME, organism-based; conditions: in vivo
[24] = dog, hepatocytes, 2 h, 0.5 µM
[25] = target: Bromodomain-containing protein 4 (Homo sapiens, UniProt O60885); assay: Inhibition of BRD4 in human PBMC assessed as reduction in LPS-induced IL-6 secretion incubated for 18 to 24 hrs by MSD assay
[26] = Half life in CD1 mouse at 1 mg/kg/hr, iv measured upto 24 hrs by LC-MS/MS analysis; type: ADME, organism-based; conditions: in vivo; method in brief: as §4
[27] = Metabolic stability in mouse hepatocytes assessed as intrinsic clearance per g liver tissue at 0.5 uM measured upto 120 mins by LC-MS/MS analysis; type: ADME, cell-based, Hepatocyte; conditions: 2 h
Method in brief: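 Cryopreserved mouse hepatocytes at 0.7 million cells/mL in Williams Medium E, compound 0.5 μM final (also repeated at 0.05 μM), 37 °C. […] No-cell and no-compound controls.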

[28] = Tmax in Beagle dog at 5 mg/kg, po measured upto 24 hrs by HPLC-MS/MS analysis; type: ADME, organism-based, Canis lupus familiaris; conditions: in vivo; method in brief: as §3

Sequence of CREB-binding protein (Homo sapiens) (Q92793 2-2442 limits assumed): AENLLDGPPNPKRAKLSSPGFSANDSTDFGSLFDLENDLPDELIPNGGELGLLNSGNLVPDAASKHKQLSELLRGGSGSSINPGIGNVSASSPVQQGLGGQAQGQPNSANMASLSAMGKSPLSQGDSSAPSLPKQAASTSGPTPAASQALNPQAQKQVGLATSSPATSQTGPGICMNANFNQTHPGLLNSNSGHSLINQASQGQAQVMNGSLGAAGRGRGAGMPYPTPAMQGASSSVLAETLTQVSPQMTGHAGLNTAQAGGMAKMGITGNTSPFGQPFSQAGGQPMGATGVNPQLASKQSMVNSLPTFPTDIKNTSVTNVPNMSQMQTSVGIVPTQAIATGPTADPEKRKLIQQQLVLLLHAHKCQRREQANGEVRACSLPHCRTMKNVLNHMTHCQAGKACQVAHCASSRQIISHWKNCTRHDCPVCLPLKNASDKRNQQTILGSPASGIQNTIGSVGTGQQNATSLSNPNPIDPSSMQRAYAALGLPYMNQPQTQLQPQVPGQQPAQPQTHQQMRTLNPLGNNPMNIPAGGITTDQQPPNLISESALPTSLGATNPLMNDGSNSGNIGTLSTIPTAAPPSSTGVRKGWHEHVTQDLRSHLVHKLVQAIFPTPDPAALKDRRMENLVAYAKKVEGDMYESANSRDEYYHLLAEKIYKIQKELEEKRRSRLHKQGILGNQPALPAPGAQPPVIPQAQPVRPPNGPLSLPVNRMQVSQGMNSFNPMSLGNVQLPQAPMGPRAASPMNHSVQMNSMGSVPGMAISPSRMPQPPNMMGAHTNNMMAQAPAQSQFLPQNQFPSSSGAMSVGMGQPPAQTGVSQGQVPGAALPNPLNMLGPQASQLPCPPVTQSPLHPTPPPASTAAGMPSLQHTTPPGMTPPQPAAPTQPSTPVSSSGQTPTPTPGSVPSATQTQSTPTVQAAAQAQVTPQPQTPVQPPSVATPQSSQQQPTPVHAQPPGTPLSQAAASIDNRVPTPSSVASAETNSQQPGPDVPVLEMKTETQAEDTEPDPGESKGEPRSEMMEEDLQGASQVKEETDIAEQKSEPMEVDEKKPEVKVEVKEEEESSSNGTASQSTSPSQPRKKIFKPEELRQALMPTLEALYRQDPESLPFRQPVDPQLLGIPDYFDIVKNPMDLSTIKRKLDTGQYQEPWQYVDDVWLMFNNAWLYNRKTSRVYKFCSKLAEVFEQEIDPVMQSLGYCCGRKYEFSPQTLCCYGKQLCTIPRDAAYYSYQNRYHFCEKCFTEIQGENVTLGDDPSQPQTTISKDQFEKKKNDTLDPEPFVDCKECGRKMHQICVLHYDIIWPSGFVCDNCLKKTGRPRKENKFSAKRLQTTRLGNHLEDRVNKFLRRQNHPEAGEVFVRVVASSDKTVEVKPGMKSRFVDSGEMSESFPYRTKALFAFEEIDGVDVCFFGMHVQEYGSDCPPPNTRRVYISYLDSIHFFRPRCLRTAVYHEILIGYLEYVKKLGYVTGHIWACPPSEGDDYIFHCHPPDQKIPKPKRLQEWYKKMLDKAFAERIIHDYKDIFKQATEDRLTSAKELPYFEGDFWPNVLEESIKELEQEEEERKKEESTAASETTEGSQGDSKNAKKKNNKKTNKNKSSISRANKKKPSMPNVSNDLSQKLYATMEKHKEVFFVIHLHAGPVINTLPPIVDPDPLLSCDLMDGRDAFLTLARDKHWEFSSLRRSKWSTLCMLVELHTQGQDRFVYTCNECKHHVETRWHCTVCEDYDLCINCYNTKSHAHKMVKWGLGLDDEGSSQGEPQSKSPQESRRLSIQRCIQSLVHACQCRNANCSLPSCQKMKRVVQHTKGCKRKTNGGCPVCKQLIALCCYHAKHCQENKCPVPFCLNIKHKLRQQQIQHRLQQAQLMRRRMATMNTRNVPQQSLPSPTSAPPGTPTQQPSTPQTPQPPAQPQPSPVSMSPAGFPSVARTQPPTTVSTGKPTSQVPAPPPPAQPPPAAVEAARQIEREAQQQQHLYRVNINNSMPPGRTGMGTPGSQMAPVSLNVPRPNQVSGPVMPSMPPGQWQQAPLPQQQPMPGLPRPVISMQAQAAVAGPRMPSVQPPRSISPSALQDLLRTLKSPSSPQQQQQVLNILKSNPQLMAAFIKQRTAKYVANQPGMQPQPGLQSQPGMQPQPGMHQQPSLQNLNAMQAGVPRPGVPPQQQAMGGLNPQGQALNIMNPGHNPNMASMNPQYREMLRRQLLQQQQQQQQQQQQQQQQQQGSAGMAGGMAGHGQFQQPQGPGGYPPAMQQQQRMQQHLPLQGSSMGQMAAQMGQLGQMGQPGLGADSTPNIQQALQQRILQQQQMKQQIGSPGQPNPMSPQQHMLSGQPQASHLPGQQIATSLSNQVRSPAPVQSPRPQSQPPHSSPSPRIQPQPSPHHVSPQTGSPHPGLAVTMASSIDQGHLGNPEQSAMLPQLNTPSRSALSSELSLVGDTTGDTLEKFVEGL
Sequence of Cytochrome P450 3A4 (P08684 whole entry): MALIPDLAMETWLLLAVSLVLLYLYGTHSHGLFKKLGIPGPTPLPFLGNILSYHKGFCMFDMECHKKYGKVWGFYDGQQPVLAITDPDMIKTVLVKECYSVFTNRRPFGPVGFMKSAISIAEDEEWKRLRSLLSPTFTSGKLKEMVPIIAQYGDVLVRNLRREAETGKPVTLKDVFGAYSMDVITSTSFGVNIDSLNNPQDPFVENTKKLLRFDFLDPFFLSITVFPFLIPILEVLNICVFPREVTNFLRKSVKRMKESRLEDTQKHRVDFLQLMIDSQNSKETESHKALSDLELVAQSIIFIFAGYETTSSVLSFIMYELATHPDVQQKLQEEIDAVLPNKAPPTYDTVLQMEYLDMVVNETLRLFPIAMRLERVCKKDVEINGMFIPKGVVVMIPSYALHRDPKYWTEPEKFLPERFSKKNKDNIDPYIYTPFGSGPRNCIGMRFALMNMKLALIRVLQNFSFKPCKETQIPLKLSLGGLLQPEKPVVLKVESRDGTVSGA
Sequence of Cytochrome P450 2C19 (P33261 whole entry): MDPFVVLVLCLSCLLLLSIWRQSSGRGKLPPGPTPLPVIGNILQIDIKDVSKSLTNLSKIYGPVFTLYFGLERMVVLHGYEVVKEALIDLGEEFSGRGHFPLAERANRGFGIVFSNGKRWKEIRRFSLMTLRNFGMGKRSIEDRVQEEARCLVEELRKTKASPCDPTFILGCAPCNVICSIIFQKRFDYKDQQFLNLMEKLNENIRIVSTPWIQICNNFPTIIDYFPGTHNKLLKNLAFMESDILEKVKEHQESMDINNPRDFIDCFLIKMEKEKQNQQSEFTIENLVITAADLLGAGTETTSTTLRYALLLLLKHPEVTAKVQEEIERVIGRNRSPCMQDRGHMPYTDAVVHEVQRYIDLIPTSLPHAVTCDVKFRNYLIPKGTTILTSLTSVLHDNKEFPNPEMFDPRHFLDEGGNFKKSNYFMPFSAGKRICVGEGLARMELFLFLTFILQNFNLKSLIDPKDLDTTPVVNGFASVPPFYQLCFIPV
Sequence of Cytochrome P450 2C9 (P11712 whole entry): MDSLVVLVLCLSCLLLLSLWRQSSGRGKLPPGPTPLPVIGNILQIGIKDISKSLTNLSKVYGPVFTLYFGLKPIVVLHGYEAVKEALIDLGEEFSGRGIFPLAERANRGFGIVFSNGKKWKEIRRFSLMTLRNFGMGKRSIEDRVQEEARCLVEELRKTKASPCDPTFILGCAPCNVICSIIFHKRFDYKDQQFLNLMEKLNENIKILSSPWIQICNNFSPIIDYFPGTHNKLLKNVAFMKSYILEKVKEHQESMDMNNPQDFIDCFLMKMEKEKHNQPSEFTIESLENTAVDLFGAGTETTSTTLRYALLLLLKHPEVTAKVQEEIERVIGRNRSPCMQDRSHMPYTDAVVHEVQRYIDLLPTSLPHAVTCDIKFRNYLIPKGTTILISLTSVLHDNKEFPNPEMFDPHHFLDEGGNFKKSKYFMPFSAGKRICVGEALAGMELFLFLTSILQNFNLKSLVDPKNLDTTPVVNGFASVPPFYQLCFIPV
Sequence of Cytochrome P450 2D6 (P10635 whole entry): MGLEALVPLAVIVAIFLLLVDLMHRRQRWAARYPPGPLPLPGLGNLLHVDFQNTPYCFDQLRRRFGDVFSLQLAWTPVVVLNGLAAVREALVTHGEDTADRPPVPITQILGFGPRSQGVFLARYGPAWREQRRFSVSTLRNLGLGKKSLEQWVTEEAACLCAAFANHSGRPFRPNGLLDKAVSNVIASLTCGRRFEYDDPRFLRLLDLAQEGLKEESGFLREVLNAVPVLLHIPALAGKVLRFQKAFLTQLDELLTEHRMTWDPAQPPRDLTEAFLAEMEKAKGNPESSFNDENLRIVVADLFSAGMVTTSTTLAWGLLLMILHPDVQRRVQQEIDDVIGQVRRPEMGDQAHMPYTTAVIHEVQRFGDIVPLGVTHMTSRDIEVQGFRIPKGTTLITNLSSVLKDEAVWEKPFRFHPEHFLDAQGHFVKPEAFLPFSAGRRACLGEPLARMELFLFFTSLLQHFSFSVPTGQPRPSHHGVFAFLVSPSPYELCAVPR

Question: For `COC[C@@H](C)n1c(C2CCOCC2)nc2cnc3cc(-c4c(C)noc4C)c(OC)cc3c21`, which fraction unbound [1] is on record?
Answer: 0.17

Question: What about the IC50 [2] of the same compound?
Answer: > 50 µM

Question: What about the IC50 [3] of the same compound?
Answer: > 50 µM

Question: And the Vd [4]?
Answer: 2.2 L/kg

Question: What about the half-life [5] of the same compound?
Answer: 1.4 h

Question: What about the clearance [6] of the same compound?
Answer: 23 mL/min/kg

Question: What about the AUC(0-t) at 24 h [7] of the same compound?
Answer: 467 ng·h/mL

Question: And the Tmax [8]?
Answer: 1 h

Question: And the IC50 [9]?
Answer: 25.1 µM

Question: What about the fraction unbound [10] of the same compound?
Answer: 0.24

Question: And the fraction unbound [11]?
Answer: 0.1

Question: What about the IC50 [12] of the same compound?
Answer: > 50 µM

Question: And the CLH [13]?
Answer: 19%

Question: What about the half-life [14] of the same compound?
Answer: 1.8 h

Question: What about the CLint [15] of the same compound?
Answer: < 0.86 mL/min/g liver

Question: What about the AUCt [16] of the same compound?
Answer: 367 ng·h/mL

Question: What about the CLint [17] of the same compound?
Answer: < 0.86 mL/min/g liver

Question: And the IC50 [18]?
Answer: > 50 µM

Question: And the ΔTm [19]?
Answer: 3.4 °C

Question: And the Activity [20]?
Answer: 1730 nM

Question: And the Vd [21]?
Answer: 1.9 L/kg

Question: And the Cmax [22]?
Answer: 177 ng/mL

Question: And the CLH [23]?
Answer: 22%

Question: What about the CLint [24] of the same compound?
Answer: 2.4 mL/min/g liver

Question: And the IC50 [25]?
Answer: 0.1 µM

Question: And the half-life [26]?
Answer: 1.2 h

Question: And the CLint [27]?
Answer: < 0.86 mL/min/g liver

Question: And the Tmax [28]?
Answer: 0.75 h
